In ChEMBL document CHEMBL4385662, “Anti-tubercular activity of novel 4-anilinoquinolines and 4-anilinoquinazolines” (Bioorg Med Chem Lett, 2019):
Activity calls are given as the source filed them. No cut-off for these calls is given here.

Tests used:
[1] = system: Mycobacterium tuberculosis; experiment: Anti-tubercular activity against Mycobacterium tuberculosis H37Rv expressing LuxABCDE assessed as relative luminescence by measuring ratio of RLU (test compound)/RLU(no compound) at 2.5 uM by luminescence based assay; assay type: functional
[2] = cells; assay type: ADME, cell-based; settings: Homo sapiens, WS1, 48 h
[3] = system: Mycobacterium tuberculosis; experiment: Anti-tubercular activity against Mycobacterium tuberculosis H37Rv expressing LuxABCDE assessed as relative luminescence by measuring ratio of RLU (test compound)/RLU(no compound) at 10 uM by luminescence based assay; assay type: functional
[4] = system: Mycobacterium tuberculosis; experiment: Anti-tubercular activity against Mycobacterium tuberculosis H37Rv expressing LuxABCDE assessed as relative luminescence by measuring ratio of RLU (test compound)/RLU(no compound) at 1.25 uM by luminescence based assay; assay type: functional
[5] = system: Mycobacterium tuberculosis; experiment: Anti-tubercular activity against Mycobacterium tuberculosis H37Rv expressing LuxABCDE assessed as relative luminescence by measuring ratio of RLU (test compound)/RLU(no compound) at 0.625 uM by luminescence based assay; assay type: functional, organism-based
[6] = system: Mycobacterium tuberculosis; experiment: Anti-tubercular activity against Mycobacterium tuberculosis H37Rv expressing LuxABCDE assessed as relative luminescence by measuring ratio of RLU (test compound)/RLU(no compound) at 20 uM by luminescence based assay; assay type: functional
[7] = system: Mycobacterium tuberculosis; experiment: Anti-tubercular activity against Mycobacterium tuberculosis H37Rv expressing LuxABCDE assessed as relative luminescence by measuring ratio of RLU (test compound)/RLU(no compound) at 5 uM by luminescence based assay; assay type: functional
[8] = system: Mycobacterium tuberculosis; experiment: Anti-tubercular activity against Mycobacterium tuberculosis H37Rv expressing LuxABCDE assessed as luminescence signal at 2.5 uM by luminescence based assay relative to untreated control; assay type: functional
[9] = system: Mycobacterium tuberculosis; experiment: Anti-tubercular activity against Mycobacterium tuberculosis H37Rv expressing LuxABCDE assessed as luminescence signal at 1.3 uM by luminescence based assay relative to untreated control; assay type: functional
[10] = system: Mycobacterium tuberculosis; experiment: Anti-tubercular activity against Mycobacterium tuberculosis H37Rv expressing LuxABCDE assessed as reduction in microbial growth at 20 uM by luminescence based assay relative to control; assay type: functional; settings: read-out: GI
Procedure, shortened: (§1)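 Growth inhibition was assessed by two assays. […] Values are the mean of 3 biological replicates with standard deviation.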

[11] = system: Mycobacterium tuberculosis; experiment: Anti-tubercular activity against Mycobacterium tuberculosis H37Rv expressing LuxABCDE assessed as reduction in microbial growth by luminescence based assay; assay type: functional; procedure, shortened: as §1
[12] = system: Mycobacterium tuberculosis; experiment: Anti-tubercular activity against Mycobacterium tuberculosis H37Rv expressing LuxABCDE assessed as reduction in microbial growth at 5 uM by luminescence based assay relative to control; assay type: functional; settings: read-out: GI; procedure, shortened: as §1
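Throughout, for IC50: cell viability loss read out with alamar blue dye, IC50 being the concentration cutting viability by half.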

| Compound | Ratio [1] | IC50 [2] [µM] | Ratio [3] | Ratio [4] | Activity [5] | Ratio [6] | Ratio [7] | Activity [8] [%] | Activity [9] [%] | inhibition of growth at 20 µM [10] [%] | MIC90 [11] [µM] | inhibition of growth at 5 µM [12] [%] |
| --- | --- | --- | --- | --- | --- | --- | --- | --- | --- | --- | --- | --- |
| Oc1ccc2c(Nc3ccc(OCc4ccc(F)cc4)cc3)ncnc2c1 | 1.01 | > 100 | 0.89 | 0.94 | inactive | 0.83 | 0.9 | – | – | – | – | – |
| COc1ccc2c(Nc3ccc(NC(=O)c4ccc(C)cc4)c(O)c3)ccnc2c1 | 1.11 | 4.7 | 1.11 | 1.13 | – | 0.96 | 1.09 | – | – | – | – | – |
| COc1cc(Nc2ccnc3ccc(Br)cc23)cc(OC)c1OC | – | > 100 | 1.41 | – | – | 1.28 | 1.35 | >95 | >95 | – | – | – |
| CS(=O)(=O)CCNCc1ccc(-c2ccc3ncnc(Nc4ccc(OCc5cccc(F)c5)c(Cl)c4)c3c2)o1 [LAPATINIB] | 0.9 | 13 | 0.17 | 0.99 | inactive | 0.08 | 0.74 | – | – | – | – | – |
| COc1cc2nccc(Nc3ccc(OCc4ccc(C)cc4)cc3)c2cc1OC | 0.17 | 5.4 | 0.08 | 0.43 | – | 0.09 | 0.1 | – | – | 98 | 0.63 to 1.25 | 98 |
| Oc1ccc2c(Nc3ccc(OCc4ccccc4)cc3)ncnc2c1 | 0.9 | > 100 | 0.88 | 0.9 | inactive | 0.89 | 0.89 | – | – | – | – | – |
| COc1cc2nccc(Nc3ccc(OCc4cccc(F)c4)c(Cl)c3)c2cc1OC | – | 11 | 0.22 | – | – | 0.1 | 0.78 | >95 | >95 | – | – | – |
| COc1cc2ncc(C#N)c(Nc3cccc(Br)c3)c2cc1OC | – | 11 | 0.56 | – | – | 0.37 | 0.88 | >95 | >95 | – | – | – |
| COc1cc2nccc(Nc3cccc(Br)c3)c2cc1OC | – | 9.6 | 0.9 | – | – | 0.6 | 1.03 | >95 | >95 | – | – | – |
| C#Cc1cccc(Nc2ccnc3cc(OCCOC)c(OCCOC)cc23)c1 | – | > 100 | 0.79 | – | – | 0.58 | 0.88 | >95 | >95 | – | – | – |
| COc1cc2ncnc(Nc3ccc(OCc4cccc(F)c4)c(Cl)c3)c2cc1OC | – | 1.1 | 0.74 | – | – | 0.8 | 0.92 | >95 | >95 | – | – | – |
| C#Cc1cccc(Nc2c(C#N)cnc3cc(OC)c(OC)cc23)c1 | – | > 100 | 1.03 | – | – | 0.98 | 1.08 | >95 | >95 | – | – | – |
| Oc1ccc2ncnc(Nc3ccc(OCc4ccc(F)cc4)cc3)c2c1 | 0.76 | > 100 | 0.44 | 0.86 | inactive | 0.32 | 0.64 | – | – | – | – | – |
| C#Cc1cccc(Nc2ncnc3cc(OC)c(OC)cc23)c1 | – | > 100 | 0.83 | – | – | 0.69 | 0.93 | >95 | >95 | – | – | – |
| C#Cc1cccc(Nc2ccnc3cc(OC)c(OC)cc23)c1 | – | > 100 | 0.89 | – | – | 0.67 | 1.02 | >95 | >95 | – | – | – |
| COc1cc2ncnc(Nc3cc(OC)c(OC)c(OC)c3)c2cc1OC | – | > 100 | 1.01 | – | – | 0.94 | 1.03 | >95 | >95 | – | – | – |
| COc1cc2ncc(C#N)c(Nc3cc(OC)c(OC)c(OC)c3)c2cc1OC | – | > 100 | 1.01 | – | – | 0.97 | 1.03 | >95 | >95 | – | – | – |
| Oc1cc2ncnc(Nc3ccc(OCc4ccc(F)cc4)cc3)c2cc1O | 1.14 | > 100 | 0.89 | 1.04 | inactive | 0.76 | 1 | – | – | – | – | – |
| COc1cc2nccc(Nc3ccc(NC(=O)c4ccc(C(C)(C)C)cc4)c(O)c3)c2cc1OC | 1.12 | 2.6 | 0.72 | 1.1 | – | 0.25 | 1.06 | – | – | – | – | – |

| Compound | Ratio [1] | IC50 [2] [µM] | Ratio [3] | Ratio [4] | Activity [5] | Ratio [6] | Ratio [7] | Activity [8] [%] | Activity [9] [%] | inhibition of growth at 20 µM [10] [%] | MIC90 [11] [µM] | inhibition of growth at 5 µM [12] [%] |
| --- | --- | --- | --- | --- | --- | --- | --- | --- | --- | --- | --- | --- |
| COc1cc(Nc2ccnc3ccc(C(F)(F)F)cc23)cc(OC)c1OC | – | > 100 | 1.14 | – | – | 1.21 | 1.23 | >95 | >95 | – | – | – |
| Oc1ccc2ncnc(Nc3ccc(OCc4ccccc4)cc3)c2c1 | 0.94 | 26 | 0.9 | 0.95 | inactive | 0.8 | 0.96 | – | – | – | – | – |
| Oc1ccc2ncnc(Nc3ccc(OCc4cccc(F)c4)cc3)c2c1 | 0.64 | 12 | 0.39 | 0.76 | inactive | 0.25 | 0.49 | – | – | – | – | – |
| Oc1ccc2ncnc(Nc3ccc(OCc4ccccc4F)cc3)c2c1 | 0.82 | 28 | 0.46 | 0.89 | inactive | 0.28 | 0.63 | – | – | – | – | – |
| Oc1ccc2nccc(Nc3ccc(OCc4ccccc4)cc3)c2c1 | 0.86 | 2.5 | 0.42 | 0.95 | inactive | 0.37 | 0.66 | – | – | – | – | – |
| COc1ccc2c(Nc3ccc(OCc4ccccc4)cc3)ncnc2c1 | 1.12 | > 100 | 0.87 | 1.05 | inactive | 0.64 | 0.99 | – | – | – | – | – |
| COc1ccc2nccc(Nc3ccc(NC(=O)c4ccc(C)cc4)c(O)c3)c2c1 | 1.17 | 10 | 1.28 | 1.11 | – | 0.95 | 1.14 | – | – | – | – | – |
| COc1cc2nccc(Nc3ccc(NC(=O)c4ccc(C)cc4)c(O)c3)c2cc1OC | 1.09 | 16 | 1.05 | 1.14 | – | 0.45 | 1.13 | – | – | – | – | – |
| Oc1cc2ncnc(Nc3ccc(OCc4ccccc4)cc3)c2cc1O | 0.93 | 8.8 | 0.76 | 0.95 | inactive | 0.69 | 0.91 | – | – | – | – | – |
| COCCOc1cc2ncnc(Nc3cc(OC)c(OC)c(OC)c3)c2cc1OCCOC | – | > 100 | 0.96 | – | – | 0.87 | 1.02 | >95 | >95 | – | – | – |
| COc1cc2nccc(Nc3ccc(NC(C)=O)cc3)c2cc1OC | 1.1 | 9.7 | 1.07 | 1.21 | – | 1.02 | 1.11 | – | – | – | – | – |
| C#Cc1cccc(Nc2ncnc3cc(OCCOC)c(OCCOC)cc23)c1 | – | – | – | – | inactive | – | – | – | – | – | – | – |
| COc1cc2ncnc(Nc3ccc(F)c(Cl)c3)c2cc1OCCCN1CCOCC1 | – | – | – | – | inactive | – | – | – | – | – | – | – |
| COc1cc2nccc(Nc3cc(OC)c(OC)c(OC)c3)c2cc1OC | – | > 100 | 1.11 | – | – | 1.06 | 1.26 | >95 | >95 | – | – | – |
| COc1cc(Nc2ncnc3ccc(C(F)(F)F)cc23)cc(OC)c1OC | – | > 100 | 1.12 | – | – | 1.06 | 1.25 | >95 | >95 | – | – | – |
| COc1cc2ncnc(Nc3cccc(Br)c3)c2cc1OC | – | 3.9 | 0.71 | – | – | 0.65 | 0.98 | >95 | >95 | – | – | – |
| COc1cc2ncnc(Nc3ccc(OCc4ccccc4)cc3)c2cc1OC | 1.04 | > 100 | 0.77 | 1.04 | inactive | 0.6 | 0.83 | – | – | – | – | – |
| COc1ccc2ncnc(Nc3ccc(OCc4ccccc4)cc3)c2c1 | 1.07 | > 100 | 0.83 | 1.04 | inactive | 0.62 | 0.89 | – | – | – | – | – |
